This is a sample that favours compounds with a hit; in the whole collection about 4.6% have one here.
CHO parental Ca: counter-screen for OX1R antagonists: effect in parental CHO cells; parental CHO-K1, ATP-induced calcium, Fluo-8 fluorescence; inhibition, % at 5.6 µM; 330,000 tested, 0.63% active; AID 463079;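 active = inhibition above that plate's mean sample inhibition plus 3 SD, cut at about 26% in these data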;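 note: 0% = ATP-challenged DMSO wells and 100% = DMSO wells without ATP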
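Material: parental CHO cells / Compound: single nominal dose of 5.6 µM per compound / Signal: Fluo-8 fluorescence / Replicates: singlicate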
TAAR1 agonist: agonists of human TAAR1. Q96RJ0. CHO RD-HGA16 TAAR1, Fluo-8 calcium fluorescence; vehicle wells 0%, saturating PEA agonist 100%. activation, % at 3 µM. 360,000 tested, 0.99% active;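 active = activation above the mean activation of all test compounds in the run plus 3 SD, cut at about 38% in these data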
Target sequence (Q96RJ0 whole entry, looked up): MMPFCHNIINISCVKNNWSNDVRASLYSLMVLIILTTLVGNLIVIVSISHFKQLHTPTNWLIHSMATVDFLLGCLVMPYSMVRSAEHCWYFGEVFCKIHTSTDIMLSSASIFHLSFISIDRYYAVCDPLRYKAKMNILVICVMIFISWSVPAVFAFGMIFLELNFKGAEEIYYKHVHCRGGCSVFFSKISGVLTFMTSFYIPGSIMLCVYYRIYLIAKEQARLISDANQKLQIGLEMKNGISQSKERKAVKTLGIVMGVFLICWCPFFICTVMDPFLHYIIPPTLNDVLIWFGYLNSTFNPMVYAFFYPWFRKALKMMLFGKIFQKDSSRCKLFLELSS
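System: CHO RD-HGA16 cells carrying human TAAR1 plus Gα16; Incubation: 17-24 h seeding, 75 min 37 °C dye, 30 min RT; Measured by: Fluo-8 fluorescence, 5 s baseline then 140 s kinetic read; Control set: DMSO and PEA EC100; Replication: single well for each compound.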
OX1R antag-1: blocks the human orexin 1 receptor. O43613. OX1R-expressing cells, FRET antagonist read-out. inhibition, % at 6.6 µM. 330,000 tested, 1.8% active; in the data active = inhibition mostly above about 38%, no sharp cut-off; inactive = mostly below about 40%;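 note: 0% = agonist challenge alone and 100% = reference antagonist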
GPR7 antag: blocks human GPR7 receptor signaling; GPR7-expressing cells, fluorescence antagonist assay; AID 1861; inhibition, % at 4.4 µM; P48145; 290,000 tested, 1.1% active; in the data active = inhibition above about 16%, passing the limit was not always enough;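 note: cells stimulated with the agonist NPW; 0% = agonist with vehicle and 100% = vehicle without agonist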
OX1R antag-2: blocks the human orexin 1 receptor; O43613; CHO/OX1R cells, Fluo-8 calcium fluorescence, orexin A; inhibition, % at 5 µM; 330,000 tested, 0.43% active;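 active = inhibition above its plate's threshold, mean inhibition of all tested compounds on the plate plus 3 SD, cut at about 37% in these data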;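 note: 0% = orexin A challenge wells and 100% = SB-334867-A antagonist wells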
TAAR1 antagonist: antagonists of human TAAR1; CHO RD-HGA16 TAAR1, Fluo-8 calcium fluorescence, antagonist; inhibition, % at 3 µM; 360,000 tested, 1.5% active; AID 624466;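 active = inhibition above a per-plate cutoff, the mean inhibition of test compounds on that plate plus 3 SD, cut at about 49% in these data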;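 note: 0% = DMSO plus EC80 beta-PEA response and 100% = DMSO alone without agonist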
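Test system: RD-HGA16 CHO cells with stable hTAAR1 and Gα16 / Probe or stimulus: EC80 β-phenethylamine stimulus / Times: seeding 17-24 h prior, 75-min 37 °C, 30-min RT dye loading / Detection: Fluo-8 calcium-sensitive fluorescence / Read-out basis: % inhibition scaled between DMSO and EC80 PEA controls / Repeats: singlicate, one well per test compound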
Active calls of the source: *; . = not tested or not shown.

SMILES	CHO parental Ca	TAAR1 agonist	OX1R antag-1	GPR7 antag	OX1R antag-2	TAAR1 antagonist
CCCCS(=O)(=O)N1CCCc2nc(-c3ccc(F)cc3)ccc21	.	-1	.	.	.	17
CS(=O)(=O)c1cc(N2CCOCC2)ccc1CNC[C@H]1O[C@@H](n2cnc3c(=O)[nH]c(N)nc32)[C@H](O)[C@@H]1O	.	2	.	.	.	-12
Cc1ccc(OCCCC(=O)N(C)CC(=O)Nc2ccccc2Br)cc1	-21	0	12	.	-17	-13
COc1cc(NC(=O)c2cc(-c3cccc(O)c3)on2)cc(OC)c1OC	-4	10	38*	-1	-14	42
N#Cc1cc2c(=O)n3ccccc3nc2n(CCCN2CCOCC2)c1=O	2	5	54*	-2	-27	-9
COc1ccccc1Cc1c(C(C)(C)C)nc2c(C)cc(Br)cn12	.	1	.	.	.	-10
COc1ccc2nc(SCC(=O)NN)cc(C)c2c1	-25	-1	49*	-4	20	-12
CNC[C@@H]1OCc2cnnn2CCCC(=O)N([C@@H](C)CO)C[C@H]1C	.	5	.	.	.	-16
CC[N+](CC)(CC)CCOc1ccc(/C=C/c2ccccc2)cc1	3	15	13	.	1	-2
COCc1c(C(=O)NCCOc2ccc(Cl)cc2)oc2ccccc12	-24	11	34*	.	-8	3
Cc1nc(C(=O)Nc2ccc(F)cc2)nn1-c1ccc([N+](=O)[O-])cc1	-8	4	55*	4	-12	11
Cn1cc([C@]2(O)C(=O)Nc3ccc(OC(F)(F)F)cc32)c2ccccc21	.	41*	.	.	.	40
c1ccc(-c2nc3ccccc3nc2-c2ccc(CN3CCC4(CC3)CNc3ccccc34)cc2)cc1	.	-2	.	.	.	-1
O=C(Nc1ccc(Cl)cc1)OCc1ccccn1	40*	9	21	3	20	12
COc1cc(NCCCC(C)N)c2ncccc2c1 (stereo unspecified)	.	8	.	-2	.	2
CCC/C(=C1/c2ccccc2C(=O)N1c1ccccc1)c1c(C)noc1C	.	-2	.	.	.	-11
O=C(Oc1cccc(C(=S)N2CCOCC2)c1)c1cccc([N+](=O)[O-])c1	-12	12	17	-1	-19	-1
N#Cc1cccc(NC(=O)c2cc(C3CCCCN3C(=O)c3cccs3)on2)c1 (stereo unspecified)	.	6	.	.	.	2
CC1CCC2(CC1)NC(=O)N(NC(=O)CCc1c[nH]c3ccccc13)C2=O (stereo unspecified)	.	2	.	.	.	4
CCC(=O)OCCNc1cc(Sc2nc3ccccc3[nH]2)c2nonc2c1[N+](=O)[O-]	61*	11	93*	15	30	20
CCNC(=O)C1CCCN(C(=O)c2cccc(C#N)c2)CC1 (stereo unspecified)	.	3	.	.	.	-24
CC1=Nc2ccccc2/C1=C/c1nc(-c2ccc(C)s2)oc1O	43*	38*	16	14	68*	54*
COc1ccc(COc2cccnc2N)cc1	-1	5	2	20*	-6	-5
CCS(=O)(=O)N1CCN(c2ccccc2F)CC1	-9	2	3	-8	-5	5
O=C(Nc1nccs1)c1cc(-c2ccccc2)nn1-c1ccccc1	-9	0	15	-3	-9	-5
O=C(COC(=O)c1ccc(O)cc1)Nc1cc(S(=O)(=O)N2CCOCC2)ccc1Cl	4	27	4	.	-9	53*
N#C/C(=C(/O)CSc1ccccn1)c1nc2ccccc2s1	66*	8	29	9	71*	4
OC[C@@H]1CN(Cc2cccs2)C[C@H](n2cnc3c(NC4CCC4)ncnc32)O1	.	0	.	.	.	6

Bioassay records: PubChem BioAssay, The Scripps Research Institute Molecular Screening Center
